# Test results taken from the RNAGym collection of RNA variant scans (doi:10.1038/s41586-018-0170-7).
# B1: tRNA (parent)
# chain: GUUCCGUUGGCGUAAUGGUAACGCGUCUCCCUCCUAAGGAGAAGACUGCGGGUUCGAGUCCCGUACGGAACG
# Variants of: B1
# Assay: yeast fitness, log relative to wild type (ln ratio); higher = fitter; tRNA-Arg(CCU), competitive growth, 37 C, 1 M NaCl
# In short: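 Genotype fitness is expressed as the natural log of its generations over those of the wild type. Each pool of the tRNA-Arg(CCU) variant library, carried on a HIS3 centromeric plasmid in BY4742 lacking the chromosomal gene, came from one of two independent transformations and grew 4 generations in SC-HIS at 30 °C before ~6.5 generations (~26.5 h) in SC-HIS 1M NaCl at 37 °C. Generation numbers used OD-scaled log2 output/input frequencies from 125 bp paired-end Illumina sequencing, combined across replicates by inverse-variance weighting.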
row,Variant,yeast fitness (ln)
1,AGUCCAUUGGCGUAAUGGUAACGCGUCUCCCUCCUAAGGAGAAGACUGCGGGUUCGAGUCCCGUACGGAAUG,-0.136
2,AGUCCAUUGGCGUAAUGGUAACGCGUUUCCCUCCUAAGGAGAAGAUUGCGGGUUCGAGUCCCGUAAGGAAUG,-0.179
3,GGUCCGUUGGCGUAAUGGUAACGCGUCUCCCUCCUAAGGAGAAGACUGCGGGUUCGAGUCCCGUAUGGGGCG,-0.151
4,ACUCCAUUGGCGUAAUGGUAACGCGUUUCCCUCCUAAGGAGAAGACUGCGGGUUCGAGUCCCGUAUGGAGCG,-0.128
5,ACUCCAUUGGCGUAAUGGUAACGCGUUUCCCUCCUAAGGAGAAGAUUGCGGGUUCGAGUCCCGUAUGGAGUG,-0.00474
6,GCUCCGUUGGCGUAAUGGUAACGCGUCUCCCUCCUAAGGAGACGACUGCGGGUUCGAGUCCCGUAUGGAGUG,-0.346
7,AUUCCUUUGGCGUAAUGGUAACGCGUCUCCCUCCUAAGGAGAAGACUGCGGGUUCGAGUCCCGUAUGGGGCG,-0.288
8,GUUCCAUUGGCGUAAUGGUAACGCGUUUCCCUCCUAAGGAGACGAUUGCGGGUUCGAGUCCCGUAAGGGGUG,-0.292
9,GGUCCGUUGGCGUAAUGGUAACGCGUCUCCCUCCUAAGGAGACGACUGCGGGUUCGAGUCCCGUACGGGAUG,-0.163
10,AUUCCGUUGGCGUAAUGGUAACGCGUUUCCCUCCUAAGGAGACGAUUGCGGGUUCGAGUCCCGUAAGGGUUG,-0.415
11,AUUCCAUUGGCGUAAUGGUAACGCGUCUCCCUCCUAAGGAGAAGAUUGCGGGUUCGAGUCCCGUACGGGGCG,-0.123
12,ACUCCUUUGGCGUAAUGGUAACGCGUUUCCCUCCUAAGGAGAAGAUUGCGGGUUCGAGUCCCGUAUGGGUCG,-0.222
13,GGUCCGUUGGCGUAAUGGUAACGCGUCUCCCUCCUAAGGAGAAGACUGCGGGUUCGAGUCCCGUAAGGAAUG,-0.108
14,AGUCCGUUGGCGUAAUGGUAACGCGUCUCCCUCCUAAGGAGAAGACUGCGGGUUCGAGUCCCGUAAGGAAUG,-0.0937
15,AUUCCGUUGGCGUAAUGGUAACGCGUUUCCCUCCUAAGGAGAAGAUUGCGGGUUCGAGUCCCGUACGGAUCG,-0.088
16,AGUCCGUUGGCGUAAUGGUAACGCGUUUCCCUCCUAAGGAGACGAUUGCGGGUUCGAGUCCCGUAUGGGAUG,-0.383
17,AGUCCUUUGGCGUAAUGGUAACGCGUUUCCCUCCUAAGGAGAAGACUGCGGGUUCGAGUCCCGUAUGGAUCG,-0.386
18,AUUCCGUUGGCGUAAUGGUAACGCGUUUCCCUCCUAAGGAGACGACUGCGGGUUCGAGUCCCGUACGGAGUG,-0.426
19,AUUCCGUUGGCGUAAUGGUAACGCGUUUCCCUCCUAAGGAGACGAUUGCGGGUUCGAGUCCCGUAAGGAUCG,-0.155

row,Variant,yeast fitness (ln)
1,GCUCCUUUGGCGUAAUGGUAACGCGUCUCCCUCCUAAGGAGAAGACUGCGGGUUCGAGUCCCGUAUGGAAUG,-0.139
2,GUUCCGUUGGCGUAAUGGUAACGCGUCUCCCUCCUAAGGAGAAGACUGCGGGUUCGAGUCCCGUACGGAAUG,-0.00399
3,GUUCCAUUGGCGUAAUGGUAACGCGUCUCCCUCCUAAGGAGACGAUUGCGGGUUCGAGUCCCGUAUGGAGUG,-0.144
4,GCUCCUUUGGCGUAAUGGUAACGCGUCUCCCUCCUAAGGAGAAGAUUGCGGGUUCGAGUCCCGUACGGAGCG,-0.0195
5,GGUCCAUUGGCGUAAUGGUAACGCGUUUCCCUCCUAAGGAGACGACUGCGGGUUCGAGUCCCGUAUGGGUUG,-0.434
6,AUUCCUUUGGCGUAAUGGUAACGCGUCUCCCUCCUAAGGAGAAGACUGCGGGUUCGAGUCCCGUACGGGAUG,-0.186
7,ACUCCGUUGGCGUAAUGGUAACGCGUCUCCCUCCUAAGGAGACGACUGCGGGUUCGAGUCCCGUACGGGUCG,-0.0414
8,AUUCCAUUGGCGUAAUGGUAACGCGUUUCCCUCCUAAGGAGACGAUUGCGGGUUCGAGUCCCGUAUGGGUCG,-0.471
9,ACUCCGUUGGCGUAAUGGUAACGCGUUUCCCUCCUAAGGAGAAGACUGCGGGUUCGAGUCCCGUAUGGGGCG,-0.313
10,GUUCCGUUGGCGUAAUGGUAACGCGUCUCCCUCCUAAGGAGACGACUGCGGGUUCGAGUCCCGUAUGGGUUG,-0.365
11,ACUCCUUUGGCGUAAUGGUAACGCGUCUCCCUCCUAAGGAGAAGACUGCGGGUUCGAGUCCCGUACGGGUCG,-0.152
12,AUUCCAUUGGCGUAAUGGUAACGCGUCUCCCUCCUAAGGAGAAGAUUGCGGGUUCGAGUCCCGUACGGAGCG,-0.0807
13,GGUCCAUUGGCGUAAUGGUAACGCGUCUCCCUCCUAAGGAGACGACUGCGGGUUCGAGUCCCGUAUGGGGUG,-0.304
14,GCUCCUUUGGCGUAAUGGUAACGCGUCUCCCUCCUAAGGAGACGACUGCGGGUUCGAGUCCCGUAAGGGUCG,-0.338
15,GGUCCGUUGGCGUAAUGGUAACGCGUUUCCCUCCUAAGGAGAAGACUGCGGGUUCGAGUCCCGUAUGGGGUG,-0.264
16,AGUCCAUUGGCGUAAUGGUAACGCGUCUCCCUCCUAAGGAGAAGACUGCGGGUUCGAGUCCCGUAUGGGUCG,-0.334
17,GGUCCGUUGGCGUAAUGGUAACGCGUUUCCCUCCUAAGGAGAAGAUUGCGGGUUCGAGUCCCGUAAGGGUCG,-0.0493
18,GGUCCGUUGGCGUAAUGGUAACGCGUUUCCCUCCUAAGGAGACGAUUGCGGGUUCGAGUCCCGUACGGAUUG,-0.0906
19,GUUCCAUUGGCGUAAUGGUAACGCGUCUCCCUCCUAAGGAGACGAUUGCGGGUUCGAGUCCCGUACGGGUUG,-0.493
